The results in this text go back to PubChem BioAssay AID463171 (The Scripps Research Institute Molecular Screening Center, 2010).

The source made the active and inactive calls.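 The calls were made as follows: active = p27 reporter light at least 10 times the solvent-only level, showing blocked p27 breakdown; inactive = ratio under 10.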

The experiment concerns the target Cyclin-dependent kinase inhibitor 1B (Homo sapiens) (UniProt P46527). Description: inhibitors of p27 turnover in HeLa cells, late-stage follow-up, counter-screen for Wee1 degradation inhibitor project, cell-based, luminescence, p27-luciferase fusion, powder samples (AID 463171). The note with it: HeLa p27-luciferase fusion stability, at 0.1 µM, stronger effect = higher value. Summed up:
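Assay system: human HeLa cells transiently expressing a p27-luciferase fusion reporter / Incubation: compound exposure 20 h at 37 °C, cells 48 h post-transfection / Repeats: quadruplicate wells / Evaluation: mean fold change in luminescence relative to DMSO vehicle wells / Technique: luminescence after addition of Brite-lite luciferase reagent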
On the technique in general: The purpose of a counterscreen is to sort out artefacts and off-target activity.

Cyclin-dependent kinase inhibitor 1B (Homo sapiens), sequence (P46527 whole entry, looked up, the tested form may be a part): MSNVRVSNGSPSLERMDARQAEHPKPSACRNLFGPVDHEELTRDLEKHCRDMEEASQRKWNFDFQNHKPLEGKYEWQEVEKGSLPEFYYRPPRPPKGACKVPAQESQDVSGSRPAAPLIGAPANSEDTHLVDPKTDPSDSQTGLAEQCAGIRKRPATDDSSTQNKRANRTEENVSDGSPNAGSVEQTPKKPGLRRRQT

On to `O=[N+]([O-])c1cccc2[nH]c(CNc3nc(N4CCOCC4)nc4c3ncn4-c3ccsc3)nc12`, for which the fold change is 4.61 (inactive).

Regarding `c1ccc2[nH]c(CNc3nc(N4CCOCC4)nc4c3ncn4-c3ccsc3)nc2c1`, the fold change is 3.13 (inactive).
